Measurements pooled from the literature.
Compare with care: the assays were run in different laboratories.
Mode: inhibitor
APOBEC3G: DNA dC->dU-editing enzyme APOBEC-3G (APOBEC3G, Homo sapiens, UniProt Q9HC16)
DPP4: Dipeptidyl peptidase 4 (DPP4, Homo sapiens, UniProt P27487)
CDK9 with cyclin T1: Cyclin-dependent kinase 9, with cyclin T1 (CDK9, Homo sapiens, UniProt P50750)
ACHE: Acetylcholinesterase (ACHE, Homo sapiens, UniProt P22303)

Structure (SMILES) | target | test | test system | conditions | IC50 [µM]
C[C@H]1CN(c2n[nH]c3nc(N[C@H]4CC[C@H](NS(=O)(=O)CCC(F)(F)F)CC4)ncc23)CCO1 | Cyclin-dependent kinase 9 (CDK9, Homo sapiens, UniProt P50750) | cell-free assay, chemoproteomics | – | lysate | > 20
CSCC[C@H](NC(=O)[C@H](Cc1c[nH]cn1)NC(=O)[C@H](Cc1c[nH]cn1)NC(=O)[C@@H](N)CCCCN)C(=O)N[C@@H](Cc1ccc(O)cc1)C(=O)N[C@H](C(=O)N[C@@H](CO)C(=O)NCC(=O)N[C@@H](CCCCN)C(=O)N[C@@H](C)C(=O)N[C@@H](CCCNC(=N)N)C(=O)NCC(=O)N[C@@H](Cc1c[nH]c2ccccc12)C(=O)N[C@@H](Cc1ccccc1)C(=O)O)C(C)C | APOBEC3G | enzyme activity | – | pH 7.4 | 80
CC(C)[C@H](N)C(=O)N1CCC[C@H]1C(=O)N[C@H](C(=O)N1CCC[C@H]1C(=O)N[C@@H](CCC(N)=O)C(=O)O)C(C)C | DPP4 | enzyme activity, absorbance | – | pH 8 | 112
COc1c(-c2ccccc2)oc2c(ccc3occc32)c1=O | CDK9 with cyclin T1 | enzyme activity, ADP detection | – | – | > 100
CC[C@H](C)[C@H](NC(=O)[C@@H]1CCCN1C(=O)[C@@H](NC(=O)[C@@H]1CCCN1C(=O)[C@@H](N)C(C)C)C(C)C)C(=O)O | DPP4 | enzyme activity, absorbance | – | pH 8 | 103
COc1c(-c2ccc3c(c2)OCO3)oc2c(ccc3occc32)c1=O | CDK9 with cyclin T1 | enzyme activity, ADP detection | – | – | 38.4
C=CCn1c2cc(OC(=O)CCCCN3CCN(Cc4cccc(C)c4)CC3)ccc2c2ccnc(C)c21 | ACHE | enzyme activity, Ellman | – | – | 0.0358
CC(C)C[C@@H]1C(=O)N[C@H]([C@@H](C)O)C(=O)N[C@H](C)[C@@H](C)C(=O)O[C@@H](Cc2ccccc2)C(=O)N(C)[C@@H](C(C)C)C(=O)N2CCC[C@H]2C(=O)N(C)[C@H](Cc2ccccc2)C2=N[C@@H](CS2)C(=O)N[C@H](C)C2=N[C@@H](CS2)C(=O)N1C | DPP4 | enzyme activity | – | – | 164
CC[C@H](C)[C@H](N)C(=O)N[C@@H](Cc1c[nH]cn1)C(=O)N[C@@H](CC(C)C)C(=O)N[C@@H](Cc1ccc(O)cc1)C(=O)N[C@@H](Cc1ccc(O)cc1)C(=O)N[C@@H](Cc1ccccc1)C(=O)N[C@@H](CC(=O)O)C(=O)O | APOBEC3G | enzyme activity | – | pH 7.4 | 110
CC[C@H]1NC(=O)[C@@H]2CSC(=N2)[C@@H](Cc2ccccc2)N(C)C(=O)[C@@H]2CCCN2C(=O)[C@H](C(C)C)N(C)C(=O)[C@H](Cc2ccccc2)OC(=O)[C@H](C)[C@@H](C)NC(=O)[C@@H]([C@@H](C)O)NC(=O)[C@@H](CC(C)C)N(C)C(=O)[C@@H]2CSC1=N2 | DPP4 | enzyme activity | – | – | 347
CC[C@H](C)[C@H](N)C(=O)N1CCC[C@H]1C(=O)N[C@H](C(=O)N1CCC[C@H]1C(=O)N[C@H](C(=O)O)[C@@H](C)CC)C(C)C | DPP4 | enzyme activity, absorbance | – | pH 8 | 57
Cc1cc(C)nc(Nc2ncc(C(=O)NCCc3c(C)[nH]c4ccccc34)cn2)c1 | Cytochrome P450 2C8 (CYP2C8, Homo sapiens, UniProt P10632) | enzyme activity | human, liver microsomes | – | 4
CC(C)[C@H](N)C(=O)N1CCC[C@H]1C(=O)N[C@H](C(=O)N1CCC[C@H]1C(=O)N[C@H](C(=O)O)C(C)C)C(C)C | DPP4 | enzyme activity, absorbance | – | pH 8 | 59.1
C=CCn1c2cc(OC(=O)CCCCN3CCN(Cc4ccccc4F)CC3)ccc2c2ccnc(C)c21 | ACHE | enzyme activity, Ellman | – | – | 0.15
